Results published in ChEMBL document CHEMBL1255513, “Synthesis and biological evaluation of indomethacin analogs possessing a N-difluoromethyl-1,2-dihydropyrid-2-one ring system: a search for novel cyclooxygenase and lipoxygenase inhibitors” (Bioorg Med Chem Lett, 2010).
Calls of active or inactive are those of the source. The rule behind the calls is not given here.

Experiments:
[1] = target: T1, Prostaglandin G/H synthase 2 (Homo sapiens, UniProt P35354); test: Inhibition of human recombinant COX2 by enzyme immunoassay
T1 sequence (P35354 whole entry): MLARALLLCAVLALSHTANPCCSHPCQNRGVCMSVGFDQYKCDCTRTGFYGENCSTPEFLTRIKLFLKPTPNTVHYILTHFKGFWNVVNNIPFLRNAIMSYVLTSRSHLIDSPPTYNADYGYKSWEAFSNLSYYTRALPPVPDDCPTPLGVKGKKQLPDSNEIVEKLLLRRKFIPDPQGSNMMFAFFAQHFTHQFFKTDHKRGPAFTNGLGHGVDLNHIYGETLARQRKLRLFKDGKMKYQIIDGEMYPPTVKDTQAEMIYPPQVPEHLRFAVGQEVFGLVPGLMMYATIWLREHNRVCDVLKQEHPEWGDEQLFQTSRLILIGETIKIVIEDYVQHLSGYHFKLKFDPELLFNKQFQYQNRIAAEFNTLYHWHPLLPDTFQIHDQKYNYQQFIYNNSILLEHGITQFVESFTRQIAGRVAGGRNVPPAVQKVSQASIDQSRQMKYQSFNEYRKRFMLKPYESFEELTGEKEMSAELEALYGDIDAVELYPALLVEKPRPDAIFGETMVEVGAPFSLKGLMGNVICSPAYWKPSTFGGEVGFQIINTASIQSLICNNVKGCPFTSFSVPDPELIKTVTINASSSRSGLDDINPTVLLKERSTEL

[2] = target: T2, Prostaglandin G/H synthase 1 (Ovis aries, UniProt P05979); test: Inhibition of ovine COX1 by enzyme immunoassay
T2 sequence (P05979 whole entry): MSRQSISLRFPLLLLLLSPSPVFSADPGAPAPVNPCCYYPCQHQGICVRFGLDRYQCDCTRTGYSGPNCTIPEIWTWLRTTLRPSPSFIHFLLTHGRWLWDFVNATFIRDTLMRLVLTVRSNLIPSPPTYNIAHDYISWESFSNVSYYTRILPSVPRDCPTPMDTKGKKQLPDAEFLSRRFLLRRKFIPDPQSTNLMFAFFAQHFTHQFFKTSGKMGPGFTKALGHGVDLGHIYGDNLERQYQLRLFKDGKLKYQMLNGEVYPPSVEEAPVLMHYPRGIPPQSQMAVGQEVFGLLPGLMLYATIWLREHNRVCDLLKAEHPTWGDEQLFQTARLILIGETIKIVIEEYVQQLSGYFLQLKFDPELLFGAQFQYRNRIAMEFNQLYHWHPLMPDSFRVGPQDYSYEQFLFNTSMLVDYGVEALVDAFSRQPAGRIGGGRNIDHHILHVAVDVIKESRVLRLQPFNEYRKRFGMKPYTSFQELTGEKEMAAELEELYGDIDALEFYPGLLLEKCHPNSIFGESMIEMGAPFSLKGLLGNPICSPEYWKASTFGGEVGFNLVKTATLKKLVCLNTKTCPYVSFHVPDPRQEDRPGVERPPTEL
Outline: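 COX inhibition was measured by enzyme immunoassay kit. IC50 is the mean of two determinations, with deviation from the mean below 10%.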

[3] = Inhibition of potato 5-lipoxygenase by enzyme immunoassay; design: species or system Solanum tuberosum
Rattus norvegicus [4] = test: Antiinflammatory activity in rat assessed as inhibition of carrageenan-induced rat paw edema at 100 mg/kg, po after 3 hrs; format: functional
Outline: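 Carrageenan-induced rat paw edema; test compound given orally at 100 mg/kg. Result is % inhibition of inflammation at 3 h after dosing. Protocol was approved by the University of Alberta Health Sciences Animal Welfare Committee.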

Rattus norvegicus [5] = test: Antiinflammatory activity in rat assessed as inhibition of carrageenan-induced rat paw edema at 4.2 mg/kg, po after 3 hrs; format: functional
Outline: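 Carrageenan-induced foot paw edema in rats, with the agent given orally. Read-out is % inhibition of inflammation, measured 3 h after the oral dose. Animal work followed protocols approved by the University of Alberta Health Sciences Animal Welfare Committee.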

SMILES	IC50 [1] [µM]	IC50 [2] [µM]	IC50 [3] [µM]	inhibition in vivo at 100 mg/kg (Rattus norvegicus [4]) [%]	inhibition (Rattus norvegicus [4])	inhibition in vivo at 4.2 mg/kg (Rattus norvegicus [5]) [%]
CC(Cc1ccc(O)c(O)c1)C(C)Cc1ccc(O)c(O)c1 (centres undefined) [NORDIHYDROGUAIARETIC ACID]	–	–	13	–	–	–
COc1ccc2c(c1)c(CC(=O)O)c(C)n2C(=O)c1ccc(Cl)cc1 [INDOMETHACIN]	–	–	–	–	–	50

Further lines, with some results ahead:

IC50 [1] [µM]	IC50 [2] [µM]	IC50 [3] [µM]	SMILES	inhibition in vivo at 100 mg/kg (Rattus norvegicus [4]) [%]	inhibition (Rattus norvegicus [4])	inhibition in vivo at 4.2 mg/kg (Rattus norvegicus [5]) [%]
> 100	> 100	> 100	COc1ccc2c(c1)c(CC(=O)O)c(C)n2C(=O)c1ccn(C(F)F)c(=O)c1	25.5	–	–
31	> 100	> 100	COc1ccc2c(c1)c(CC(=O)O)c(C)n2Cc1ccn(C(F)F)c(=O)c1	–	inactive	–
> 100	> 100	> 100	COc1ccc2c(c1)c(CC(=O)O)c(C)n2Cc1ccc(=O)n(C(F)F)c1	16	–	–
